Assay results as given in ChEMBL document CHEMBL2046301, “Synthesis and antimycobacterial activity of some phthalimide derivatives” (Bioorg Med Chem, 2012).
Converted amounts (≈) assume the structure as drawn.

system: Mycobacterium tuberculosis; assay: Antimycobacterial activity against Mycobacterium tuberculosis H37Ra ATCC 25177 by microbroth dilution method; format: functional; details: not given
Summary of the method: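 M. tuberculosis H37Ra (ATCC 25177) colonies suspended in Middlebrook 7H9 broth to 1.0 McFarland, diluted tenfold, mixed 1:1 with twofold compound dilutions (DMSO stocks; final 256 to 1 µg/mL). Growth was checked by Kinyoun acid-fast smear. MIC = lowest concentration giving complete inhibition.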

Question: Which results are given for `CC(=O)NS(=O)(=O)c1ccc(N2C(=O)c3ccccc3C2=O)cc1`?
Answer: MBC: 256 µg/mL (≈ 743 µM); MIC: 256 µg/mL (≈ 743 µM)

Question: For `O=C(NS(=O)(=O)c1ccc(N2C(=O)c3ccccc3C2=O)cc1)c1ccccc1`, which MBC is on record?
Answer: Its MBC is 256 µg/mL (≈ 630 µM).

Question: And the MIC?
Answer: The MIC was 128 µg/mL (≈ 315 µM).

Question: For `O=C1c2ccccc2C(=O)N1c1ccc(S(=O)(=O)Nc2nccs2)cc1`, which MBC is on record?
Answer: Its MBC is 256 µg/mL (≈ 664 µM).

Question: What about the MIC of the same molecule?
Answer: The MIC was 256 µg/mL (≈ 664 µM).

Question: For `CC(=O)NS(=O)(=O)c1ccc(N2C(=O)c3c(F)c(F)c(F)c(F)c3C2=O)cc1`, which MBC is on record?
Answer: The MBC was 128 µg/mL (≈ 307 µM).

Question: What about the MIC of the same molecule?
Answer: The MIC was 64 µg/mL (≈ 154 µM).

Question: For `O=C(NS(=O)(=O)c1ccc(N2C(=O)c3c(F)c(F)c(F)c(F)c3C2=O)cc1)c1ccccc1`, which MBC is on record?
Answer: Its MBC is 128 µg/mL (≈ 268 µM).

Question: What about the MIC of the same molecule?
Answer: The MIC was 64 µg/mL (≈ 134 µM).

Question: For `O=C1c2c(F)c(F)c(F)c(F)c2C(=O)N1c1ccc(S(=O)(=O)Nc2ncccn2)cc1`, which MBC is on record?
Answer: The MBC was 64 µg/mL (≈ 141 µM).

Question: And the MIC?
Answer: The MIC was 32 µg/mL (≈ 70.7 µM).

Question: With `Cc1cc(C)nc(NS(=O)(=O)c2ccc(N3C(=O)c4c(F)c(F)c(F)c(F)c4C3=O)cc2)n1` as the molecule, how does the MBC read?
Answer: Its MBC is 128 µg/mL (≈ 266 µM).

Question: And the MIC?
Answer: The MIC was 32 µg/mL (≈ 66.6 µM).

Question: Which MBC does the source give for `O=C1c2c(F)c(F)c(F)c(F)c2C(=O)N1c1ccc(S(=O)(=O)Nc2nccs2)cc1` here?
Answer: Its MBC is 64 µg/mL (≈ 140 µM).

Question: And the MIC?
Answer: The MIC was 64 µg/mL (≈ 140 µM).

Question: With `Cc1cc(NS(=O)(=O)c2ccc(N3C(=O)c4c(F)c(F)c(F)c(F)c4C3=O)cc2)no1` as the molecule, how does the MBC read?
Answer: The MBC was 128 µg/mL (≈ 281 µM).

Question: And the MIC?
Answer: The MIC was 32 µg/mL (≈ 70.3 µM).

Question: For `Cc1ccnc(NS(=O)(=O)c2ccc(N3C(=O)c4c(F)c(F)c(F)c(F)c4C3=O)cc2)n1`, which MBC is on record?
Answer: The MBC was 256 µg/mL (≈ 549 µM).

Question: And the MIC?
Answer: Its MIC is 128 µg/mL (≈ 274 µM).

Question: Which results are given for `COc1ncnc(NS(=O)(=O)c2ccc(N3C(=O)c4c(F)c(F)c(F)c(F)c4C3=O)cc2)c1OC`?
Answer: MBC: 64 µg/mL (≈ 125 µM); MIC: 32 µg/mL (≈ 62.5 µM)

Question: For `NNC(=O)c1ccncc1` [ISONIAZID], which MIC is on record?
Answer: The MIC was < 0.2 µg/mL.

Question: With `Nc1ccc(S(=O)(=O)NC(=O)c2ccccc2)cc1` [SULFABENZAMIDE] as the molecule, how does the MBC read?
Answer: The MBC was 256 µg/mL (≈ 926 µM).

Question: What about the MIC of the same molecule?
Answer: The MIC was 32 µg/mL (≈ 116 µM).

Question: What does the source list for `CC(=O)NS(=O)(=O)c1ccc(N)cc1` [SULFACETAMIDE]?
Answer: MBC: 256 µg/mL (≈ 1190 µM); MIC: 64 µg/mL (≈ 299 µM)

Question: With `Nc1ccc(S(=O)(=O)Nc2ncccn2)cc1` [SULFADIAZINE] as the molecule, how does the MBC read?
Answer: Its MBC is 128 µg/mL (≈ 511 µM).

Question: What about the MIC of the same molecule?
Answer: Its MIC is 8 µg/mL (≈ 32 µM).

Question: For `COc1ncnc(NS(=O)(=O)c2ccc(N)cc2)c1OC` [SULFADOXINE], which MBC is on record?
Answer: Its MBC is 256 µg/mL (≈ 825 µM).

Question: What about the MIC of the same molecule?
Answer: The MIC was 32 µg/mL (≈ 103 µM).

Question: Which MBC does the source give for `Cc1ccnc(NS(=O)(=O)c2ccc(N)cc2)n1` [SULFAMERAZINE] here?
Answer: The MBC was 256 µg/mL (≈ 969 µM).

Question: And the MIC?
Answer: Its MIC is 32 µg/mL (≈ 121 µM).

Question: Which results are given for `Cc1cc(C)nc(NS(=O)(=O)c2ccc(N)cc2)n1` [SULFAMETHAZINE]?
Answer: MBC: 256 µg/mL (≈ 920 µM); MIC: 32 µg/mL (≈ 115 µM)

Question: With `Cc1cc(NS(=O)(=O)c2ccc(N)cc2)no1` [SULFAMETHOXAZOLE] as the molecule, how does the MBC read?
Answer: Its MBC is 256 µg/mL (≈ 1010 µM).

Question: What about the MIC of the same molecule?
Answer: The MIC was 32 µg/mL (≈ 126 µM).

Question: For `Nc1ccc(S(=O)(=O)Nc2nccs2)cc1` [SULFATHIAZOLE], which MBC is on record?
Answer: Its MBC is 16 µg/mL (≈ 62.7 µM).

Question: What about the MIC of the same molecule?
Answer: The MIC was 4 µg/mL (≈ 15.7 µM).

Question: What does the source list for `O=C1CCC(N2C(=O)c3ccccc3C2=O)C(=O)N1` (stereo not drawn) [THALIDOMIDE]?
Answer: MBC: 256 µg/mL (≈ 991 µM); MIC: 128 µg/mL (≈ 496 µM)

system: not listed separately; assay: Cytotoxicity against mouse L929 cells at 0.1 mM assessed as cell viability after 24 hrs by MTT assay; format: cell-based; details: read-out: Activity
Summary of the method: (§1)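 L929 mouse fibroblasts seeded at 3 × 10³ cells/well in 100 µl medium; cell-free medium wells as controls. Exposed to compounds at 10^-4 M for 24 h. Viable cells quantified by MTT with absorbance read at 570 nm. Viability given as percent of absorbance of unexposed cells. Each experiment repeated three times.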

Question: With `Cc1cc(NS(=O)(=O)c2ccc(N3C(=O)c4c(F)c(F)c(F)c(F)c4C3=O)cc2)no1` as the molecule, how does the viability at 24 h, 100 µM read?
Answer: The viability at 24 h, 100 µM was < 50%.

Question: With `COc1ncnc(NS(=O)(=O)c2ccc(N3C(=O)c4c(F)c(F)c(F)c(F)c4C3=O)cc2)c1OC` as the molecule, how does the viability at 24 h, 100 µM read?
Answer: The viability at 24 h, 100 µM was < 50%.

system: L929; assay: Cytotoxicity against mouse L929 cells at 0.1 mM after 24 hrs by MTT assay; format: cell-based; details: l929, 24 h, 100 µM; summary of the method: as §1

Question: Which Activity does the source give for `CC(=O)NS(=O)(=O)c1ccc(N2C(=O)c3ccccc3C2=O)cc1` here?
Answer: Its Activity is “Non-toxic”.

Question: With `O=C(NS(=O)(=O)c1ccc(N2C(=O)c3ccccc3C2=O)cc1)c1ccccc1` as the molecule, how does the Activity read?
Answer: The Activity was “Non-toxic”.

Question: Which Activity does the source give for `O=C1c2ccccc2C(=O)N1c1ccc(S(=O)(=O)Nc2nccs2)cc1` here?
Answer: The Activity was “Non-toxic”.

Question: For `CC(=O)NS(=O)(=O)c1ccc(N2C(=O)c3c(F)c(F)c(F)c(F)c3C2=O)cc1`, which Activity is on record?
Answer: Its Activity is “Non-toxic”.

Question: For `O=C(NS(=O)(=O)c1ccc(N2C(=O)c3c(F)c(F)c(F)c(F)c3C2=O)cc1)c1ccccc1`, which Activity is on record?
Answer: The Activity was “Non-toxic”.

Question: With `O=C1c2c(F)c(F)c(F)c(F)c2C(=O)N1c1ccc(S(=O)(=O)Nc2ncccn2)cc1` as the molecule, how does the Activity read?
Answer: The Activity was “Non-toxic”.

Question: With `Cc1cc(C)nc(NS(=O)(=O)c2ccc(N3C(=O)c4c(F)c(F)c(F)c(F)c4C3=O)cc2)n1` as the molecule, how does the Activity read?
Answer: The Activity was “Toxic”.

Question: With `O=C1c2c(F)c(F)c(F)c(F)c2C(=O)N1c1ccc(S(=O)(=O)Nc2nccs2)cc1` as the molecule, how does the Activity read?
Answer: The Activity was “Non-toxic”.

Question: For `Cc1cc(NS(=O)(=O)c2ccc(N3C(=O)c4c(F)c(F)c(F)c(F)c4C3=O)cc2)no1`, which Activity is on record?
Answer: The Activity was “Toxic”.

Question: With `COc1ncnc(NS(=O)(=O)c2ccc(N3C(=O)c4c(F)c(F)c(F)c(F)c4C3=O)cc2)c1OC` as the molecule, how does the Activity read?
Answer: Its Activity is “Toxic”.
